Data published in article PMC10549240 (RSC Chemical Biology, 2023).

Tests used:
Env-PepK = test: Bind&Bite reaction with Env-PepK in DMEM/10% FCS, SDS-PAGE and Western Blot; set-up: species or system HIV-1; conditions: Env-PepK 71 nM in DMEM with 10% FCS; 30 min RT; streptavidin-HRP blot
How it was run: (§1)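 Env trimers (wild-type or C-terminal G4S-PepK fusion) were expressed in FreeStyle 293-F cells and lectin-purified. Biotinylated PepE was either activated in situ (7.1 μM with 71 μM EDC and 177.5 μM NHS, 30 min RT) or used as pre-activated, HPLC-purified NHS ester. It was added 1:10 to Env at 71 nM final in DMEM/10% FCS, giving final peptide 710, 71, 7.1 or 0.71 nM. Mixtures were incubated 30 min RT, run on reducing 10% SDS-PAGE, and blotted. Blots were probed with streptavidin-HRP or goat anti-gp120/anti-goat HRP, with ECL detection.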

Env(wt) = test: Bind&Bite reaction with Env; set-up: species or system HIV-1; conditions: DMEM with 10% FCS
How it was run: as §1

Bio-PepK-StA [1] = format: binding; conditions: C-terminal truncation of Fluo-PepE, Fig. 3A
How it was run: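 Fluorescein-labelled PepE variants truncated at the C-terminus (50 nM in water) were mixed 1:1 with serial dilutions of biotin-PepK/streptavidin complex starting at 20 μM. No activation was used. Fluorescence polarization was measured after 30 min (485 nm excitation, 535 nm emission). The read-out was the Δpolarization relative to samples without biotinylated peptide/streptavidin.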

Bio-PepK-StA [2] = test: Flupol binding assay after Bind&Bite reaction; conditions: covalently stabilized by Bind&Bite, Fig. 3B
How it was run: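 Equal volumes were mixed with serially diluted biotin-PepK/streptavidin complex starting at 20 μM. Fluorescence polarization was read after 30 min (ex 485/em 535 nm). The read-out was Δpolarization versus samples without biotinylated peptide/streptavidin.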

| Substance | affinity of the non-covalent interaction with full-length PepK (Bio-PepK-StA [1]) | other results |
| --- | --- | --- |
| Ac-EIAALEREIAALEREIAALER-Aoa-Aoa-Lys(Bio)-NH2 [PepE-Bio] |  | reaction with the PepK tag of Env-PepK (Env-PepK): selective reaction; off-target reaction with other components of the medium, in situ activated (Env(wt); in situ activated (EDC/NHS), Fig. 4C): considerable off-target reaction; off-target reactions, pre-activated, purified (Env(wt); pre-activated, purified PepE-Bio, Fig. 4D): largely eliminated |
| Fluo-Aoa-EIAALEREIAALER-NH2 [PepE(-7C)] | complete loss of binding | concentrations at which the peptide binds to full-length PepK (Bio-PepK-StA [2]): submicromolar |
| Fluo-Aoa-EIAALEREIAALERE-NH2 [PepE(-6C)] | complete loss of binding |  |
| Fluo-Aoa-EIAALEREIAALEREIAAL-NH2 [PepE(-2C)] | very similar to full-length PepE |  |
| Fluo-Aoa-EIAALEREIAALEREIAALE-NH2 [PepE(-1C)] | very similar to full-length PepE |  |
